# Assay results as given in ChEMBL document CHEMBL3232762, “Synthesis and biological evaluation of a novel sigma-1 receptor antagonist based on 3,4-dihydro-2(1H)-quinolinone scaffold as a potential analgesic” (Eur J Med Chem, 2014).
# Active and inactive are the calls of the source. The rule behind the calls is not given here.
# What was measured:
# [1] = system: Mus musculus; experiment: Antinociceptive activity against formalin-induced pain in Kunming mouse assessed as reduction in mean licking and biting time at 80 mg/kg, ip administered 15 mins before fomalin injection measured during second phase of 15 to 45 mins after formalin challenge; format: functional; settings: route intraperitoneal
# [2] = species on record: Cavia porcellus; experiment: Selectivity ratio of Ki for sigma 2 receptor in Dunkin Hartley guinea pig membrane to Ki for sigma 1 receptor in Dunkin Hartley guinea pig membrane; format: cell membranes
# [3] = system: Mus musculus; experiment: Antinociceptive activity in Kunming mouse assessed as reduction in formalin-induced pain behaviour at 40 mg/kg, ip administered 15 mins before fomalin injection measured during second phase of 15 to 45 mins after formalin challenge; format: functional
# How it was run: (§1)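 Kunming mice (20 ± 2.0 g), 10–12 per group, dosed i.p. in 30% PEG 400 (10 mL/kg) 15 min before intraplantar formalin. Paw licking/biting time was scored in phase I (0–5 min) and phase II (15–45 min). Antinociception (%) = (vehicle licking time − drug licking time)/vehicle licking time × 100. Two-way ANOVA with Newman-Keuls test.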
# [4] = system: Mus musculus; experiment: Antinociceptive activity in Kunming mouse assessed as reduction in formalin-induced pain behaviour at 160 mg/kg, ip administered 15 mins before fomalin injection measured during second phase of 15 to 45 mins after formalin challenge; format: functional; how it was run: as §1
# [5] = system: Mus musculus; experiment: Antinociceptive activity against formalin-induced pain in Kunming mouse assessed as reduction in mean licking and biting time at 80 mg/kg, ip administered 15 mins before fomalin injection measured during first phase of 0 to 5 mins after formalin challenge; format: functional; settings: route intraperitoneal
# [6] = Displacement of [3H]-DTG from sigma 2 receptor in Dunkin Hartley guinea pig membrane after 120 mins by liquid scintillation counting analysis […]; format: cell membranes, Cavia porcellus
# [7] = biological target: Sigma non-opioid intracellular receptor 1 (Cavia porcellus) (UniProt Q60492); experiment: Ratio of Ki for sigma 1 receptor in Dunkin Hartley guinea pig membrane in absence of phenytoin to Ki for sigma 1 receptor in Dunkin Hartley guinea pig membrane in presence of phenytoin; format: cell membranes
# [8] = system: Mus musculus; experiment: Antinociceptive activity in Kunming mouse assessed as reduction in formalin-induced pain behaviour at 80 mg/kg, ip administered 15 mins before fomalin injection measured during second phase of 15 to 45 mins after formalin challenge; format: functional; how it was run: as §1
# [9] = system: Mus musculus; experiment: Antinociceptive activity in Kunming mouse assessed as reduction in formalin-induced pain behaviour at 160 mg/kg, ip administered 15 mins before fomalin injection measured during first phase of 0 to 5 mins after formalin challenge; format: functional; how it was run: as §1
# [10] = system: Mus musculus; experiment: Antinociceptive activity in Kunming mouse assessed as reduction in formalin-induced pain behaviour at 40 mg/kg, ip administered 15 mins before fomalin injection measured during first phase of 0 to 5 mins after formalin challenge; format: functional; how it was run: as §1
# [11] = system: Mus musculus; experiment: Antinociceptive activity in Kunming mouse assessed as reduction in formalin-induced pain behaviour at 80 mg/kg, ip administered 15 mins before fomalin injection measured during first phase of 0 to 5 mins after formalin challenge; format: functional; how it was run: as §1
# [12] = biological target: Sigma non-opioid intracellular receptor 1 (Cavia porcellus, UniProt Q60492); experiment: Displacement of [3H]-(+)-pentazocine from sigma 1 receptor in Dunkin Hartley guinea pig membrane after 180 mins by liquid scintillation counting analysis; format: cell membranes
# [13] = biological target: Sigma non-opioid intracellular receptor 1 (Homo sapiens, UniProt Q99720); experiment: Binding affinity to sigma 1 receptor (unknown origin)
# [14] = system: Mus musculus; experiment: Antinociceptive activity in ip dosed Kunming mouse assessed as reduction in formalin-induced pain behaviour administered 15 mins before fomalin injection measured during first phase of 0 to 5 mins after formalin challenge; format: functional; how it was run: as §1
# [15] = system: Mus musculus; experiment: Antinociceptive activity in ip dosed Kunming mouse assessed as reduction in formalin-induced pain behaviour administered 15 mins before fomalin injection measured during second phase of 15 to 45 mins after formalin challenge; format: functional; how it was run: as §1
# Sequence of Sigma non-opioid intracellular receptor 1 (Cavia porcellus, UniProt Q60492) (Q60492 whole entry): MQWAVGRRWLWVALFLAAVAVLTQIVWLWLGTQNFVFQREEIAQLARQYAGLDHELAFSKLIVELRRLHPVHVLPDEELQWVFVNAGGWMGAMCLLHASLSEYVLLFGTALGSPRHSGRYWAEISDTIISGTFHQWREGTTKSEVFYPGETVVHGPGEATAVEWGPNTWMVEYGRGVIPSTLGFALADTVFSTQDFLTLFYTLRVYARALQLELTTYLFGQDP
# Sequence of Sigma non-opioid intracellular receptor 1 (Cavia porcellus) (Q60492 whole entry): as above
# Sequence of Sigma non-opioid intracellular receptor 1 (Homo sapiens, UniProt Q99720) (Q99720 whole entry): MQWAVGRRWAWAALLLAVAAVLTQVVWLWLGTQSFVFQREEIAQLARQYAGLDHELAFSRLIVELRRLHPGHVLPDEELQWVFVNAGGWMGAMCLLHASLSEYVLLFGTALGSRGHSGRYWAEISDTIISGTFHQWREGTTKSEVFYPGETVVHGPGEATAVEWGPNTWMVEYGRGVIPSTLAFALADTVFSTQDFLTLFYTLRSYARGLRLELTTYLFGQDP
smiles,measurement,setting,value
CC1CCN(CCCOc2ccc3c(c2)N(Cc2ccc(F)cc2)C(=O)CC3)CC1,Time,[1],89.75 s
same,Ratio Ki,[2],1250
same,inhibition,[3],Active
same,inhibition,[4],Active
same,Time,[5],34.82 s
same,Ki,[6],960 nM
same,Ratio Ki,[7],0.91
same,inhibition,[8],Active
same,inhibition,[9],Active
same,inhibition,[10],Active
same,inhibition,[11],Active
same,Ki,[12],0.77 nM
Cc1ccc(CN2C(=O)CCc3ccc(OCCCN4CCC(C)CC4)cc32)cc1,Ratio Ki,[2],507
same,Ki,[6],755 nM
same,Ki,[12],1.49 nM
O=C1CCc2ccc(OCCCN3CCN(c4ccccc4)CC3)cc2N1Cc1ccccc1,Ki,[6],> 2000 nM
same,Ki,[12],341 nM
O=C1CCN(CCCOc2ccc3c(c2)N(Cc2ccccc2)C(=O)CC3)CC1,Ratio Ki,[2],18.3
same,Ki,[6],1800 nM
same,Ki,[12],98.2 nM
O=C1CCc2cc(OCCCCN3CCOCC3)ccc2N1Cc1ccccc1,Ratio Ki,[2],11.7
same,Ki,[6],260 nM
same,Ki,[12],22.2 nM
O=C1CCc2ccc(OCCCN3CCCC3)cc2N1Cc1ccccc1,Ratio Ki,[2],23.1
same,Ki,[6],550 nM
same,Ki,[12],23.8 nM
CC1CCN(CCCOc2ccc3c(c2)NC(=O)CC3)CC1,Ratio Ki,[2],6.1
same,Ki,[6],409 nM
same,Ki,[12],66.7 nM
O=C1CCc2cc(OCCCN3CCOCC3)ccc2N1CCc1ccccc1,Ratio Ki,[2],2.4
same,Ki,[6],98.1 nM
same,Ki,[12],40.2 nM
CN1CCN(CCCOc2ccc3c(c2)N(Cc2ccccc2)C(=O)CC3)CC1,Ratio Ki,[2],37.4
same,Ki,[6],161 nM
same,Ki,[12],4.3 nM
CCN(CC)CCCOc1ccc2c(c1)N(Cc1ccccc1)C(=O)CC2,Ratio Ki,[2],2.5
same,Ki,[6],97.2 nM
same,Ki,[12],39.4 nM
O=C1CCc2cc(OCCCCCCN3CCOCC3)ccc2N1Cc1ccccc1,Ki,[6],> 2000 nM
same,Ki,[12],852 nM
O=C1CCc2cc(OCCCN3CCOCC3)ccc2N1Cc1ccccc1,Ratio Ki,[2],1.4
same,Ki,[6],1120 nM
same,Ki,[12],792 nM
O=C1CCc2cc(OCCCCN3CCOCC3)ccc2N1CCc1ccccc1,Ki,[6],> 2000 nM
same,Ki,[12],195 nM
O=C1CCc2cc(OCCCCCN3CCOCC3)ccc2N1Cc1ccccc1,Ratio Ki,[2],6.1
same,Ki,[6],430 nM
same,Ki,[12],70.7 nM
O=C1CCc2ccc(OCCCCN3CCOCC3)cc2N1CCc1ccccc1,Ratio Ki,[2],26.8
same,Ki,[6],1200 nM
same,Ki,[12],44.8 nM
O=C(CCCN1CCC(O)(c2ccc(Cl)cc2)CC1)c1ccc(F)cc1 [HALOPERIDOL],Ki,[6],36.4 nM
O=C1CCc2ccc(OCCCN3CCOCC3)cc2N1CCc1ccccc1,Ratio Ki,[2],4.6
same,Ki,[6],100 nM
same,Ki,[12],21.6 nM
CC1CCN(CCCOc2ccc3c(c2)N(Cc2ccccc2)C(=O)CC3)CC1,Ratio Ki,[2],290
same,Ki,[6],319 nM
same,Ki,[12],1.1 nM
CC1CCN(CCCOc2ccc3c(c2)N(C)C(=O)CC3)CC1,Ratio Ki,[2],7.7
same,Ki,[6],311 nM
same,Ki,[12],40.2 nM
O=C1CCc2ccc(OCCCN3CCCCC3)cc2N1,Ratio Ki,[2],3.2
same,Ki,[6],288 nM
same,Ki,[12],89.1 nM
Cc1ccccc1NC(=N)Nc1ccccc1C [DITOLYLGUANIDINE],Ki,[6],49.2 nM
Cc1ccc(CN2C(=O)CCc3ccc(OCCCN4CCCCC4)cc32)cc1,Ratio Ki,[2],488
same,Ki,[6],825 nM
same,Ki,[12],1.69 nM
CN(C)CCCOc1ccc2c(c1)N(Cc1ccccc1)C(=O)CC2,Ratio Ki,[2],2.4
same,Ki,[6],205 nM
same,Ki,[12],83.2 nM
O=C1CCc2ccc(OCCCN3CCCCC3)cc2N1Cc1ccccc1,Ratio Ki,[2],360
same,Ki,[6],662 nM
same,Ki,[12],1.84 nM
O=C1CCc2ccc(OCCCN3CCOCC3)cc2N1Cc1ccccc1,Ratio Ki,[2],31.8
same,Ki,[6],471 nM
same,Ki,[12],14.8 nM
O=C1CCc2ccc(OCCN3CCOCC3)cc2N1Cc1ccccc1,Ki,[6],> 2000 nM
same,Ki,[12],> 2000 nM
O=C1CCc2ccc(OCCCCN3CCOCC3)cc2N1Cc1ccccc1,Ratio Ki,[2],8.8
same,Ki,[6],530 nM
same,Ki,[12],60.2 nM
O=C1CCc2ccc(OCCCCCN3CCOCC3)cc2N1Cc1ccccc1,Ratio Ki,[2],20.4
same,Ki,[6],1810 nM
same,Ki,[12],88.4 nM
COc1cccc2c1CCC(=O)N2CCCN1CCN(c2cccc(Cl)c2)CC1,IC50,[13],47 nM
O=C1CCc2ccc(OCCCN3CCCCC3)cc2N1Cc1ccc(F)cc1,Time,[1],36.13 s
same,Ratio Ki,[2],1070
same,inhibition in vivo at 40 mg/kg,[3]; route intraperitoneal,30.5%
same,inhibition in vivo at 160 mg/kg,[4]; route intraperitoneal,98.2%
same,Time,[5],12.08 s
same,Ki,[6],1300 nM
same,Ratio Ki,[7],0.86
same,inhibition in vivo at 80 mg/kg,[8]; route intraperitoneal,87.7%
same,inhibition in vivo at 160 mg/kg,[9]; route intraperitoneal,97.6%
same,ED50,[14],49.4 mg/kg
same,inhibition,[14],Dose-dependent effect
same,inhibition in vivo at 40 mg/kg,[10]; route intraperitoneal,33.4%
same,inhibition in vivo at 80 mg/kg,[11]; route intraperitoneal,84.8%
same,ED50,[15],50.5 mg/kg
same,inhibition,[15],Dose-dependent effect
same,Ki,[12],1.22 nM
O=C1CCc2cc(OCCN3CCOCC3)ccc2N1Cc1ccccc1,Ki,[6],> 2000 nM
same,Ki,[12],> 2000 nM
Cc1cc(OCCN2CCOCC2)nn1-c1ccc2ccccc2c1,Time,[1],27.34 s
same,Ratio Ki,[2],> 190
same,Time,[5],8.63 s
same,Ki,[6],> 2000 nM
same,Ki,[12],10.5 nM
O=C1CCc2ccc(OCCCCCCN3CCOCC3)cc2N1Cc1ccccc1,Ki,[6],2000 nM
same,Ki,[12],682 nM
CN1C(=O)CCc2ccc(OCCCN3CCCCC3)cc21,Ratio Ki,[2],10.4
same,Ki,[6],357 nM
same,Ki,[12],34.3 nM
